In ChEMBL document CHEMBL2390911, “Synthesis and structure-activity relationships of 2-amino-3-carboxy-4-phenylthiophenes as novel atypical protein kinase C inhibitors” (Bioorg Med Chem Lett, 2013):

Columns and labels:
[1] = Inhibition of atypical PKCzeta in bovine retinal endothelial cells assessed as TNFalpha/VEGF-induced endothelial permeability preincubated for 30 mins followed by TNFalpha induction for 1 hr and VEGF induction for 30 mins measured every 30 mins for 4 hrs by Transwell assay; type: cell-based; settings: Bos taurus, Endothelial cell
Procedure, shortened: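 Retinal endothelial monolayers were given a 5-point compound dose-response, then VEGF/TNF was added for 1.5 h. Flux of 70kDa RITC-dextran across the monolayer was the read-out. Data are the mean of at least n≥8, repeated in independent experiments. EC50 was derived from a variable-slope dose-response fit.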

[2] = biological target: T1, Protein kinase C zeta type (Homo sapiens, UniProt Q05513); experiment: Inhibition of atypical PKCzeta in HEK293 cells assessed as TNF-induced NFkappaB activation incubated for 3 hrs prior to TNF induction measured after 5 hrs by bright-glo luciferase reporter gene assay; type: cell-based
T1 sequence (Q05513 whole entry): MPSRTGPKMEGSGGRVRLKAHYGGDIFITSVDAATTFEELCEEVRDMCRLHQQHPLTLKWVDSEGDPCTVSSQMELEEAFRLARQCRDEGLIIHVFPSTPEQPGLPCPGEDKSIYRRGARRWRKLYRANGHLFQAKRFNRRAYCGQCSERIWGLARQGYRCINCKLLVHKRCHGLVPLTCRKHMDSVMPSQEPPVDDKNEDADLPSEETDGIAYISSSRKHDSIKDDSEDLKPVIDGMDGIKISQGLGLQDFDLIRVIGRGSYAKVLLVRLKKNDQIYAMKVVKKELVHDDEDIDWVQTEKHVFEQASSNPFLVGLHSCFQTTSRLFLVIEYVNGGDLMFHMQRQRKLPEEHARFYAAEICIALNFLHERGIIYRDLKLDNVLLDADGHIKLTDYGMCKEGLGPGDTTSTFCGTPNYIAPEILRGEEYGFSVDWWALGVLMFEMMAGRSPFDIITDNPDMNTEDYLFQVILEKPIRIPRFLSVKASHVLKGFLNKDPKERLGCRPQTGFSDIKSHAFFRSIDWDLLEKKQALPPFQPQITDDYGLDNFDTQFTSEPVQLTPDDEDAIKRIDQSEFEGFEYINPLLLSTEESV

[3] = biological target: Voltage-gated inwardly rectifying potassium channel KCNH2 (Homo sapiens, UniProt Q12809); experiment: Inhibition of human ERG
Chain of Voltage-gated inwardly rectifying potassium channel KCNH2 (Q12809 whole entry): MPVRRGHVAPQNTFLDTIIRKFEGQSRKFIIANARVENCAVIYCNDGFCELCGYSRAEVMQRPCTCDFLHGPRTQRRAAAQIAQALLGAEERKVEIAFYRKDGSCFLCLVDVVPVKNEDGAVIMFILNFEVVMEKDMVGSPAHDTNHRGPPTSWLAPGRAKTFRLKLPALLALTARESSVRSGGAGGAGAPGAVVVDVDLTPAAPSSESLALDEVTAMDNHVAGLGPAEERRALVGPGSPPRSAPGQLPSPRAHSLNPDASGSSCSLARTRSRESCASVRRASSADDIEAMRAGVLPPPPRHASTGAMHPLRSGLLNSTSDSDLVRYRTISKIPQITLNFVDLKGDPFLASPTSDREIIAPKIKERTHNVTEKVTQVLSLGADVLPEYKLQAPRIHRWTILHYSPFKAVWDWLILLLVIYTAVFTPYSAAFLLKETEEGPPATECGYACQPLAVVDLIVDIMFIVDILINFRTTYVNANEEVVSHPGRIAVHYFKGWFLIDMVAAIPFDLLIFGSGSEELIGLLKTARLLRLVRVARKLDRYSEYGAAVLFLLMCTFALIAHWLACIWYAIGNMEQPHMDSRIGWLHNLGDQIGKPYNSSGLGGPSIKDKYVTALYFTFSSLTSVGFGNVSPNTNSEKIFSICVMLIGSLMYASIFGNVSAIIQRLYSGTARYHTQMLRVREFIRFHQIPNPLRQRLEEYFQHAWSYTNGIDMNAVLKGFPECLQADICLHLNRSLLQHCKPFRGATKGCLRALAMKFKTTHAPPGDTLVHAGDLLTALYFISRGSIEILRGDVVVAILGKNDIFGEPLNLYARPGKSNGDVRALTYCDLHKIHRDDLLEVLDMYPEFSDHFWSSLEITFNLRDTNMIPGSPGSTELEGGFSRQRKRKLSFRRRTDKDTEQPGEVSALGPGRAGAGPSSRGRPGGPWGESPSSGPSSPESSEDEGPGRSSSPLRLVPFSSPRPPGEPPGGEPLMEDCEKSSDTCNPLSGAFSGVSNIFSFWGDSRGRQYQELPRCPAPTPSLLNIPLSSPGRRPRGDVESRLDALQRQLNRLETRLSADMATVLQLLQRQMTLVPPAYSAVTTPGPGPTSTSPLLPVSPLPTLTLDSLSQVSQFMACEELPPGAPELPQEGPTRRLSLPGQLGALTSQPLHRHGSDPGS

[4] = biological target: T1, Protein kinase C zeta type; experiment: Inhibition of atypical PKCzeta (unknown origin) using CREBtide as substrate incubated for 1 hr measured every 2.5 mins by ADP Quest assay
[5] = biological target: T2, Protein kinase C iota type (Homo sapiens, UniProt P41743); experiment: Inhibition of atypical PKCiota (unknown origin) using CREBtide as substrate incubated for 1 hr measured every 2.5 mins by ADP Quest assay
T2 sequence (P41743 whole entry): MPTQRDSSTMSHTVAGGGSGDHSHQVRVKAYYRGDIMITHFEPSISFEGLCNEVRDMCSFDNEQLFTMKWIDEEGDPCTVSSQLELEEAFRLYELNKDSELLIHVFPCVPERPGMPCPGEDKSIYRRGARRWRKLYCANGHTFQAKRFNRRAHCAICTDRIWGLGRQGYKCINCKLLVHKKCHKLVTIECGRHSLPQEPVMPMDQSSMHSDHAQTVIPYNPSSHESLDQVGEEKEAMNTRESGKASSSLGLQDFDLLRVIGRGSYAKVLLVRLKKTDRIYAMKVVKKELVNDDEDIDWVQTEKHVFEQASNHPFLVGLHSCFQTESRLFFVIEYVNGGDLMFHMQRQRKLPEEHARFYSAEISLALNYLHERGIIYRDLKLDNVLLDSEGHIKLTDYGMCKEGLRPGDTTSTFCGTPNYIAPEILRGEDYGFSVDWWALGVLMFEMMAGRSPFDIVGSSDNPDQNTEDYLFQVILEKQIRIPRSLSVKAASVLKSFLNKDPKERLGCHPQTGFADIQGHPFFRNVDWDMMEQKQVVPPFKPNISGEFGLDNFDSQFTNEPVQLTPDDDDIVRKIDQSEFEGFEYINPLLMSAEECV

EC50 [1] [nM]	EC50 [2] [nM]	IC50 [4] [nM]	IC50 [5] [nM]	SMILES	IC50 [3] [nM]
1	3	–	–	O=C(c1ccc(Nc2nccc(-c3cc4ccccc4s3)n2)cc1)N1CCC(N2CCCC2)CC1	–
–	–	–	–	COc1ccc(-c2csc(N)c2C(=O)OC(C)C)cc1OC	> 10000
–	2	6000	–	COc1ccc(-c2csc(N)c2C(=O)OCc2ccccc2)cc1OC	–
> 100	1	–	900	COc1cccc(COC(=O)c2c(-c3ccc(OC)c(OC)c3)csc2N)c1	1000
270	1	2000	–	CCOC(=O)c1c(-c2ccc(N)cc2)csc1N	–
280	–	–	900	CCOC(=O)c1c(-c2ccc(N(C)C)cc2)csc1N	> 10000
20	2	2000	2000	CCOC(=O)c1c(-c2ccc3c(c2)OCO3)csc1N	–
–	10	4000	–	CCOC(=O)c1c(-c2ccc(OC)cc2F)csc1N	–
